Measurements: ChEMBL document CHEMBL3621052, “Small cyclic agonists of iron regulatory hormone hepcidin” (Bioorg Med Chem Lett, 2015)
Blank lines part the entries; values can stand above or below the compound they belong to. Activity calls are given as the source filed them. The rule behind the calls is not given here. Starred links: 1 amine or outer side, 2 acyl side, 3 side chain; linkers in the order of their positions; H or OH if unused. Positions of bridges follow the written chain, without caps; N, C: chain ends. Residues, ends and D or L forms follow the SMILES beside them. *: point of attachment. Propanoyl(3,3-Ph2) = O=C(CC(c1ccccc1)c1ccccc1)*; X1 = CCCCCCCCCCCCCCCC(=O)NCCOCCOCCN*; mXylylene = c1cc(C[*:1])cc(C[*:2])c1

How the values were obtained:
[1] = target: T1, Ferroportin (Homo sapiens, UniProt Q9NP59); experiment: Agonist activity at GFP-fused human FPN transfected in HEK293 cells assessed as protein degradation after 24 hrs by flow cytometric analysis; assay type: cell-based
T1 sequence (Q9NP59 whole entry): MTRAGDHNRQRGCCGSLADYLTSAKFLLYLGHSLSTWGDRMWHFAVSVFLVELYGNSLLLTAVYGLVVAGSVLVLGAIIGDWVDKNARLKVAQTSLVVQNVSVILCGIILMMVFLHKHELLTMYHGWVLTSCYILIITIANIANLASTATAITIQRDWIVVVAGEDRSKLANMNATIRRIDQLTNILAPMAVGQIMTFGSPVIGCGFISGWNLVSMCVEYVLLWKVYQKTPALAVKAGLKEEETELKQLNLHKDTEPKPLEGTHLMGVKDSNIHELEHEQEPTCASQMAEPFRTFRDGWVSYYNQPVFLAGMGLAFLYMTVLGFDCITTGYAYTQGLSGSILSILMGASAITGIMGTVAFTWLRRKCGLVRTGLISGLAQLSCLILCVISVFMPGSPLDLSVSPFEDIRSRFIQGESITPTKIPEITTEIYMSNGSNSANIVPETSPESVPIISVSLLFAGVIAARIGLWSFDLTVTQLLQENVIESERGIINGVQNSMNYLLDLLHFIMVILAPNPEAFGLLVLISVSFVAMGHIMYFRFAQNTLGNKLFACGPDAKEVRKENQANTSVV
In short: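 HEK293:TREX-Fpn-GFP cells (human ferroportin-GFP, doxycycline-inducible) plated on poly-D-lysine with 20 μM FAC, induced with 500 ng/mL doxycycline for 24 h, washed, then peptide-treated 24 h. Green fluorescence read by flow cytometry at 1 × 10^6 cells/mL, gated against uninduced cells. Activity expressed as fraction of hep25: 1 − [(Fx − Fhep25)/(Funtreated − Fhep25)]. 3–6 independent repeats.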

[2] = tested on: Mus musculus; experiment: Decrease in serum iron level in C57BL/6 mouse at 50 to 200 nmol, sc after 24 hrs by colorimetric analysis; assay type: functional, organism-based
In short: (§1)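 C57BL/6 mice on NIH 31 diet (iron 336 mg/kg). Single subcutaneous injection of 50, 100 or 200 nmoles peptide in 100 μL PBS; controls received PBS alone. Killed at 24 h, serum from cardiac blood. Serum iron by colorimetric assay (microplate, 50 μL serum). Percent decrease versus mean of PBS-injected mice.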

[3] = Half life in cynomolgus monkey; assay type: ADME, organism-based, Macaca fascicularis; details: in vivo
[4] = tested on: Mus musculus; experiment: Decrease in serum iron level in C57BL/6 mouse at 50 nmol, sc after 24 hrs by colorimetric analysis; assay type: functional, organism-based; in short: as §1
[5] = tested on: Plasma; experiment: Metabolic stability in mouse plasma at 25 uM by LC/MS analysis; assay type: ADME, cell-free
In short: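 Peptide from 10 mM DMSO stock added to fresh mouse plasma (final 25 μM), incubated at 37 °C. Samples (10 μL) taken at time-points and diluted into DMSO/ACN 1:1 with 0.1% TFA. Centrifuged 13000 rpm, 10 min. Supernatant analysed by triple-quadrupole LC/MS with NM4A-Me peptide as internal standard.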

[6] = tested on: Mus musculus; experiment: Decrease in serum iron level in C57BL/6 mouse at 50 to 100 nmol, sc after 24 hrs by colorimetric analysis; assay type: functional, organism-based; details: in the assay text read “50 to 200 nmol” for “50 to 100 nmol”
In short: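 C57BL/6 mice on NIH 31 diet (iron 336 mg/kg) received 50, 100 or 200 nmoles peptide in 100 μL PBS sc, or PBS alone. Killed at 24 h, serum from cardiac puncture. Serum iron measured by microplate colorimetric assay using 50 μL serum. Reported as % decrease versus mean of PBS-injected mice.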

SMILES: N=C(N)NCCC[C@@H]1NC(=O)[C@@H](NC(=O)CC(c2ccccc2)c2ccccc2)CSCc2cccc(c2)CSC[C@@H](C(N)=O)NC(=O)[C@H](Cc2ccccc2)NC(=O)[C@H](CCCNC(=N)N)NC(=O)[C@H](CS)NC1=O ({Propanoyl(3,3-Ph2)}-CRCRFC-NH2; linker 1-6 via mXylylene)
EC50 [1]: 104 nM
Activity [2]: inactive

half-life [3]: < 2.5 min
SMILES: CC[C@H](C)[C@@H]1NC(=O)[C@@H](NC(=O)[C@@H](NC(=O)[C@@H]2CCCN2C(=O)[C@H](Cc2ccccc2)NC(=O)[C@H](Cc2c[nH]cn2)NC(=O)[C@@H](NC(=O)[C@@H](N)CC(=O)O)[C@@H](C)O)[C@@H](C)CC)CSSC[C@@H](C(=O)N[C@@H](CCCCN)C(=O)N[C@H](C(=O)O)[C@@H](C)O)NC(=O)[C@@H]2CSSC[C@@H]3NC(=O)[C@@H]4CSSC[C@H](NC(=O)[C@H](Cc5ccccc5)NC1=O)C(=O)N[C@@H](CSSC[C@H](NC(=O)[C@H](CCCCN)NC(=O)[C@H](CO)NC(=O)[C@H](CCCNC(=N)N)NC(=O)[C@H](Cc1c[nH]cn1)NC3=O)C(=O)NCC(=O)N[C@@H](CCSC)C(=O)N2)C(=O)NCC(=O)N4

SMILES: CCCCCCCCCCCCCCCC(=O)NCCOCCOCCNC(=O)[C@@H]1CSCc2cccc(c2)CSC[C@H](NC(=O)CC(c2ccccc2)c2ccccc2)C(=O)N[C@@H](CCCNC(=N)N)C(=O)N[C@@H](CS)C(=O)N[C@@H](CCCNC(=N)N)C(=O)N[C@@H](Cc2ccccc2)C(=O)N1 ({Propanoyl(3,3-Ph2)}-CRCRFC-X1; linker 1-6 via mXylylene)
Activity [4]: inactive
Stability [5]: Stable
EC50 [1]: 52.3 nM

EC50 [1]: 44.2 nM
SMILES: CCCCCCCCCCCCCCCCNC(=O)CN(CC(N)=O)C(=O)CCCCCNC(=O)[C@@H]1CSCc2cccc(c2)CSC[C@H](NC(C)=O)C(=O)N[C@@H](C(c2ccccc2)c2ccccc2)C(=O)N2CCC[C@H]2C(=O)N[C@@H](CCCNC(=N)N)C(=O)N[C@@H](CS)C(=O)N[C@@H](CCCNC(=N)N)C(=O)N[C@@H](Cc2ccccc2)C(=O)N1
Activity [6]: inactive
